Compounds with a hit are over-represented: about 2.1% of the library has one in this group of screens.
STEP inh: inhibitors of human striatal-enriched phosphatase STEP | P54829 | inhibition, % at 20 µM | actives 0.25% (n = 360,000) | recombinant STEP, OMFP fluorogenic substrate, fluorescence;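 active means inhibition at 20 µM, scaled per plate between control wells, above about 37%, limit read from the data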;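 further: 0% = DMSO with enzyme and substrate and 100% = substrate only without enzyme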
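Test system: STEP tyrosine phosphatase / Reagent: OMFP at 25 µM / Doses: 20 µM, 1% DMSO / Read-out: percent inhibition scaled to no-enzyme and uninhibited-enzyme controls, plate-pattern corrected / Detection: FITC-channel fluorescence of OMFP product / Medium: Bis-Tris buffer pH 6.0, 2.5 mM DTT, 0.005% Tween 20 / Schedule: 20 min at room temperature, dark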
DNMT1 block: DNMT1 (human) enzyme inhibition. inhibition (reported as % activation of signal), % at 10 µM. DNMT1 molecular beacon, Hinp1I cleavage, fluorescence. actives 0.83% (n = 360,000). P26358. AID 588458; in the data active means inhibition above about 50%
SUMO1-SIM PPI: SUMO1-SIM interaction modulation. SUMO1 binding to a labelled peptide, TR-FRET, 1 h. P63165. inhibition, % at 20 µM. actives 0.33% (n = 360,000); in the data active means inhibition above about 37%
Target sequence (P63165 whole entry, looked up): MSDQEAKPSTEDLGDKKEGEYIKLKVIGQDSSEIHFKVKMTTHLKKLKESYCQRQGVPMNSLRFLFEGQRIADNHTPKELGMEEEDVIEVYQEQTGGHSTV
LMPTP inh: LMPTP (human) inhibition | recombinant LMPTP-A, OMFP fluorogenic substrate, fluorescence intensity | inhibition, % at 20 µM | actives 0.22% (n = 360,000) | AID 651560;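 active means compounds that cut the enzyme signal by at least half of the control window in the single-dose screen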;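 further: plate controls were DMSO wells with enzyme plus substrate for no effect and substrate without enzyme for full effect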
Target sequence (P24666 whole entry, looked up): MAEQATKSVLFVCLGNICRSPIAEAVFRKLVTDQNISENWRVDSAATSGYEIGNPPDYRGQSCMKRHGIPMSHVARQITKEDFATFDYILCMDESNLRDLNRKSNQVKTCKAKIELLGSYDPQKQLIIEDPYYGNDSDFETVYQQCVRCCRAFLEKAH
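Assay system: LMPTP-A, protein tyrosine phosphatase of low molecular weight / Medium: pH 6.0 Bis-Tris buffer with DTT and Triton X-100 / Schedule: 50 min enzyme reaction at room temperature, protected from light / Measured by: endpoint fluorescence intensity from OMFP dephosphorylation / Read-out basis: % inhibition relative to no-enzyme and uninhibited control wells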
Scp-1 inhibitor: Scp-1 (human) phosphatase inhibition; Q9GZU7; Recombinant Scp1, phosphopeptide, malachite green phosphate absorbance; inhibition, % at 20 µM; actives 0.88% (n = 340,000);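 active means inhibition above about 50% at 20 µM, limit read from the data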;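 further: plate controls were DMSO wells with enzyme for no effect and wells lacking enzyme for full effect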
Target sequence (Q9GZU7 76-261 limits assumed): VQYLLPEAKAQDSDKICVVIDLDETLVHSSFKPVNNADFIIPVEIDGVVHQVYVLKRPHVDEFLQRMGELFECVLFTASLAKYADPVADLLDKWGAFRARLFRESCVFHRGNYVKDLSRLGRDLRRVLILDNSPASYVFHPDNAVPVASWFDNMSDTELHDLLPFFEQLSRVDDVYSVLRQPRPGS
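Times: enzyme reaction 45 min at room temperature, colour 5 min, stabilisation 30 min. Material: SCP-1 catalytic fragment, aa 76-261. Medium: Acidic Tris acetate buffer with magnesium and detergent. Signal: colorimetric free-phosphate detection, absorbance 630 nm. Read-out basis: % inhibition of SCP-1 phosphate liberation. Reagent: Phosphorylated 17-residue peptide substrate.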
GRK2 aptamer HTS: human GRK2 inhibition via aptamer displacement. P25098. bead flow cytometry, FAM-aptamer displacement from GRK2. inhibition of aptamer binding, % at 10 µM. actives 0.59% (n = 330,000);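 active means inhibition of aptamer binding above 40%, roughly 3 SD of noise, on plates passing a quality check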;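 further: median bead fluorescence of bound FAM aptamer so fluorescent compounds give negative values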
An asterisk follows results filed as active; · = no result shown; ! = not active in a repeat.

SMILES | STEP inh | DNMT1 block | SUMO1-SIM PPI | LMPTP inh | Scp-1 inhibitor | GRK2 aptamer HTS
CCCc1nc2c(=O)n(C)c(=O)nc-2n(C)n1 | 75.6* | 96.8* | 27.3 | 71.5* | -7.4 | ·
O=C(CSc1n[nH]c(=O)[nH]c1=O)Nc1ccc2c(c1)C(=O)c1ccccc1C2=O | 88.1* | 45.3 | 95.6* | 68.7* | 81.7* | 10.0
CCC(C)(C)NC(=O)CN(CC1CCCO1)C(=O)CCC(=O)Nc1nccs1 (centres undefined) | -1.3 | 0.0 | 47.3* | 0.6 | 22.1 | 0.0
O=C(Nc1nc2ccc(F)cc2s1)C1CCN(S(=O)(=O)c2cc([N+](=O)[O-])ccc2Cl)CC1 | 2.4 | 26.9 | 0.5 | 3.1 | 55.0* | 4.0
CCOC(=O)c1c2c(n(Cc3ccccc3)c1C)C(=O)C(=O)c1ccccc1-2 | 1.6 | 93.1* | 16.4 | 13.8 | -7.7 | ·
O=S(=O)(Nc1ncnc2sc3c(c12)CCC3)c1cc(F)ccc1F | -0.4 | 3.4 | 7.2 | 0.7 | -1.7 | 0.0
Cc1cc(C(=O)OCC(=O)NC(C)c2ccc(F)cc2)c(C)o1 (centres undefined) | -0.6 | 0.8 | -4.6 | -0.1 | -1.7 | 3.0
NC(=O)c1ccsc1NC(=O)COC(=O)c1cc(=O)[nH]c2ccccc12 | -1.2 | 1.6 | 48.5* | 6.2 | 3.9 | 3.0
CCNC(=O)C1(C)CCCN(Cc2ccc3ccccc3c2Br)C1 (centres undefined) | -0.7 | -4.2 | -4.7 | 0.3 | · | ·
CC(NC(=O)C1C2C=CC(C2)C1C(=O)O)c1ccccc1 (centres undefined) | 0.8 | 1.0 | 0.0 | -2.3 | -0.2 | 0.0
O=C(Nc1ccc2c(c1)C(=O)NC2=O)c1ccc2ncsc2c1 | -3.8 | -1.4 | 41.7* | 0.2 | -10.4 | 0.0
CCc1ccccc1NC(=O)CCC(=O)N1CCN(C(C)=O)CC1 | -4.7 | 4.2 | -0.3 | 1.0 | · | ·
O=C(/C=C/c1ccco1)N1CCN(S(=O)(=O)c2cccc([N+](=O)[O-])c2)CC1 | 1.4 | 17.5 | -7.9 | 0.6 | 19.9 | 79.0*
c1ccc(CNc2nc(NCCc3ccncc3)c3sccc3n2)cc1 | 3.9 | -2.2 | -1.4 | 87.0* | · | ·
COc1cc(NC(=O)Nc2nc(C(N)Cc3ccc(C(F)(F)F)cc3)cs2)cc(OC)c1OC (centres undefined) | 5.2 | -32.8 | -17.5 | 0.2 | · | ·
CCCCCCCCN1C(=O)[C@H](CC(=O)NCc2cccc3ccccc23)C[C@@]2(C(=O)OC)CC(C)(C)CC=C12 | · | · | -2.7 | 5.9 | · | ·
CC(C)CCOc1ncnc2c1sc1nc3c(cc12)CSC(C)(C)C3 | -0.8 | 2.6 | 44.2* | 0.1 | -4.3 | ·
Cc1cc(C)n2nc(SCC(=O)NC3(C#N)CCCCC3)nc2n1 | -4.9 | 0.7 | 3.4 | -0.5 | · | ·
COc1ccc(-c2cc(C#N)nc(N3CCNCC3)n2)cc1 | 2.5 | 79.4* | 3.3 | 15.9 | -3.5 | 0.0
Cn1c(=O)c(C(=O)NNC(=O)c2ccc(Br)cc2)c(O)c2ccccc21 | 0.6 | 0.1 | 9.3 | 1.2 | -10.2 | 47.0*
Cc1ccc2nc(-c3ccc4c(c3)NC(=O)CO4)cn2c1 | -2.4 | 14.4 | -1.5 | 72.5* | -15.5 | 0.0
C[C@H](CO)N1C[C@H](C)[C@@H](CN(C)S(=O)(=O)c2ccc(C#N)cc2)OCc2cn(nn2)CCCC1=O | -2.3 | 5.0 | 1.1 | -0.4 | · | ·
CN(C)CCCN=c1cc(-c2ccccc2)oc2ccc(Cl)cc12 | 0.2 | 52.3* | -4.6 | -5.6 | -4.6 | ·
CC(=O)Nc1ccc(CNc2nc3cc(-c4ccsc4)sc3c(=O)n2C)cc1 | -0.4 | -12.1 | -29.0 | 2.9 | · | ·
N#Cc1c(-c2ccc(Cl)cc2)cc(-c2cccs2)nc1SCC(=O)O | 97.8* | 9.4 | 2.3 | 91.6* | 89.7* | 3.0
SMILES | STEP inh | DNMT1 block | SUMO1-SIM PPI | LMPTP inh | Scp-1 inhibitor | GRK2 aptamer HTS
Nc1cccc2c1C(=O)N(CCOc1ccccc1F)C2=O | -2.3 | -0.5 | -29.1 | -1.6 | 56.1* | 4.0
CN1CCc2cc3c(c4c2[C@H]1[C@H](O)c1ccccc1-4)OCO3 | -0.2 | 70.3* | -35.7 | 3.7 | -6.2 | ·
COC1=CC(C)C2CC3OC(=O)CC4C(C)=C(OC)C(=O)C(C2(C)C1=O)C34C (centres undefined) | -0.4 | -2.9 | -1.9 | -2.5 | · | ·
CN(/N=C/c1ccc(-c2ccc([N+](=O)[O-])cc2)o1)c1ccccc1 | 7.1 | -1.2 | -11.3 | 9.9 | -7.0 | 0.0
CCN(CC)C(=O)C1=C(C)N(Cc2ccccc2)C(=O)C(CC(=O)NC2CC2)C1 (centres undefined) | 1.5 | -0.9 | 5.6 | -0.1 | · | ·
Cc1sc(NC(=O)CSc2nnc3scc(-c4ccccc4)n23)c(C#N)c1C | 1.7 | 7.3 | 44.6* | 1.2 | -6.4 | 7.0
COc1cccc(-n2c(SCc3cc(=O)oc4cc(O)c(O)cc34)nc3ccccc3c2=O)c1 | 12.0 | 30.6 | 2.1 | 52.1* | 31.9 | 6.0
CCc1nn2c(=O)cc(COc3ccc(/C=C4\C(=N)N5N=C(CC(C)C)SC5=NC4=O)cc3)nc2s1 | · | · | · | · | 0.9 | 0.0
S=C1SC2(CCCCCC2)NC2=C1CCCCC2 | -0.2 | 2.5 | -14.0 | 0.1 | · | ·
O=C(c1ccc([N+](=O)[O-])cc1Cl)N1CCN(c2ccccn2)CC1 | 2.0 | -1.1 | -29.7 | -1.4 | -7.0 | 1.0
Cn1c(C(=O)OC(C(=O)NCC2CCCO2)c2cccnc2)cc2sccc21 (centres undefined) | 0.2 | 2.2 | -6.4 | 1.8 | 57.3* | 2.0
Cc1ccc(C(=O)Cn2c(C)cc(C)c(C#N)c2=O)cc1 | -0.4 | -3.7 | 0.1 | 0.0 | -1.0 | 0.0
Cc1sc2nc3c4ccccc4c(NCc4ccco4)nn3c(=O)c2c1C | -1.4 | 0.6 | 75.1* | 5.2 | -5.2 | 8.0
O=C(O)c1ccccc1NS(=O)(=O)c1ccc(NN=Cc2cccc(Cl)c2)c([N+](=O)[O-])c1 | 7.1 | 35.5 | 33.3 | 82.5* | -13.3 | 2.0
Cc1ccc(NC(=O)Nn2cnnc2)cc1Cl | -2.2 | 2.2 | 49.1* | 0.1 | -6.1 | 2.0
Cn1c(=O)n(C)c2cc(/C=N/NC(=O)c3cc4cc(Br)ccc4o3)ccc21 | 8.8 | -10.2 | 60.0* | -0.4 | 25.9 | 17.0
COc1ccc(-n2cccc2/C=C2\C(=N)N3N=C(c4ccco4)SC3=NC2=O)cc1 | 86.8* | 90.4* | 103.0* | 50.6* | 81.5* | 31.0
COc1ccc(S(=O)(=O)N(C)C[C@H]2Oc3c(cccc3N(C)C)C(=O)N([C@H](C)CO)C[C@@H]2C)cc1 | -0.7 | 3.9 | 0.8 | -0.7 | 0.6 | 10.0
COc1cc(C2C(C#N)=C(N)Oc3cc(C)oc(=O)c32)cc2c1OCO2 (centres undefined) | -1.3 | 18.6 | 46.4* | 1.4 | 3.4 | 0.0
Cc1cccc(C(=O)O/N=C(/c2ccccc2)c2ccncc2)c1 | 3.6 | -1.4 | 40.3* | 0.7 | 3.8 | 1.0
COc1ccccc1-c1sc2cc3c(cc2c1-c1ccc2c(c1)OCO2)OCO3 | -3.3 | 9.1 | -6.4 | 2.1 | 68.5* | 2.0
CCOC(=O)C1(CCCc2ccccc2)CCN(C(=O)c2cncs2)CC1 | 2.0 | 2.5 | -3.4 | -0.2 | -9.6 | 0.0

Compound activity deposited in PubChem BioAssay by several laboratories.
